Measurements collected from several papers.
Each line is one published result; the experiments were not run side by side.
RPS6KA6: Ribosomal protein S6 kinase alpha-6 (RPS6KA6, Homo sapiens, UniProt Q9UK32)
RPS6KA6 N-terminal kinase domain: Ribosomal protein S6 kinase alpha-6, N-terminal kinase domain (RPS6KA6, Homo sapiens, UniProt Q9UK32)
RPS6KA6 C-terminal kinase domain: Ribosomal protein S6 kinase alpha-6, C-terminal kinase domain (RPS6KA6, Homo sapiens, UniProt Q9UK32)

Compound	target	observed	mode	method	tested at	endpoint	value
CCOc1cc(-c2nncn2C)ccc1Nc1ncc2cc(C)nc(NCC(C)(C)C)c2n1	RPS6KA6	enzyme activity	inhibitor	FRET	1 µM	inhibition	24%
F[C@@H]1CCN(c2nccc(-c3cnn4ncccc34)n2)C1	RPS6KA6 N-terminal kinase domain	binding		competition with immobilised ligand	1 µM	remaining binding	82%
Cn1nc(C(=O)NCc2ccc(C(=O)O)cc2)cc1-c1ccc2[nH]ccc2c1	RPS6KA6 N-terminal kinase domain	cell-free assay		competition with immobilised ligand	0.1 µM	remaining binding	86%
CC(C)(C)c1nc2c(s1)c1nc(N)ncc1c1ccc(NS(=O)(=O)c3c(F)cccc3F)c(F)c12	RPS6KA6	enzyme activity	inhibitor	radiometric	1 µM	remaining activity	97%
COc1ccc2c(c1)O[C@H](c1ccc(OC)c(OC)c1)C[C@@H]2NC(=O)C1(c2ccc3c(c2)OC(F)(F)O3)CC1	RPS6KA6 C-terminal kinase domain	cell-free assay		competition with immobilised ligand	1 µM	remaining binding	91%
CCN(CC)CCNC(=O)c1c(C)[nH]c(/C=C2\C(=O)Nc3ccc(F)cc32)c1C	RPS6KA6	cell-free assay			0.5 µM	remaining signal	17.5%
CCOCCn1cc(C(=O)Nc2ccc(-n3nc(-c4cccnc4)cc3C(F)(F)F)cn2)ccc1=O	RPS6KA6 C-terminal kinase domain	cell-free assay		competition with immobilised ligand	1 µM	remaining binding	100%
Cc1cc(NC(=O)c2cccc3cc(-c4cccc5[nH]nc(N)c45)ccc23)ccc1F	RPS6KA6	enzyme activity	inhibitor		0.1 µM	activity vs control	94%
Cc1ccc(C(=O)Nc2ccc(CN3CCN(C)CC3)c(C(F)(F)F)c2)cc1C#Cc1cnc2cccnn12	RPS6KA6	enzyme activity	inhibitor		23.5 nM	activity vs control	84%
Oc1ccc(-c2nc(-c3ccncc3)c(-c3ccc(F)cc3)[nH]2)cc1	RPS6KA6	cell-free assay			0.5 µM	remaining signal	110%
Cn1c2c(c3ccc(Cl)c(Cl)c31)C(C#N)C1(CCOCC1)NC2=O (stereo not shown)	RPS6KA6	thermal stability		DSF	10 µM	ΔTm	0.1 °C
CS(=O)(=O)N1CCCC(NC(=O)[C@H](CCC2CCCCC2)NC(=O)c2ccc(CNc3ncnc4c3nnn4-c3ccccc3)cc2)C1 (stereo partly shown)	RPS6KA6 C-terminal kinase domain	cell-free assay		competition with immobilised ligand	0.1 µM	remaining binding	100%
C[S+]([O-])c1ccc(-c2nc(-c3ccncc3)c(-c3ccc(F)cc3)[nH]2)cc1 (stereo not shown)	RPS6KA6	cell-free assay			0.5 µM	remaining signal	110%
Cn1c2c(c3ccc(Cl)c(Cl)c31)C(C#N)C1(CCCCC1)NC2=O (racemic)	RPS6KA6	thermal stability		DSF	10 µM	ΔTm	0 °C
c1cnn2ncc(-c3ccnc(N4CCC45COC5)n3)c2c1	RPS6KA6 C-terminal kinase domain	binding		competition with immobilised ligand	1 µM	remaining binding	66%
Nc1ncnc2occ(-c3ccc(NC(=O)Nc4cc(C(F)(F)F)ccc4F)cc3)c12	RPS6KA6 N-terminal kinase domain	cell-free assay	inhibitor		20 µM	remaining signal	5.5%
Cn1c2c(Cl)c(Cl)ccc2c2cc(N)[nH]c(=O)c21	RPS6KA6	thermal stability		DSF	10 µM	ΔTm	3.3 °C
C[C@H](NC(=O)c1cnc2n1[C@](C)(Cc1ccc(C#N)cc1)C(=O)N2c1cc(Cl)c(F)c(Cl)c1)C(=O)NC1(c2ccccn2)CC1	RPS6KA6 N-terminal kinase domain	cell-free assay		competition with immobilised ligand	1 µM	remaining binding	91%
CNC(=O)c1cc(Oc2ccc(NC(=O)Nc3ccc(Cl)c(C(F)(F)F)c3)cc2)ccn1	RPS6KA6	enzyme activity	inhibitor		0.3 µM	inhibition	-29%
